OX1R antag-1: OX1R (HCRTR1) antagonists, primary screen, fluorescence, CHO/OX1R cells, Fluo-8 calcium, orexin A; Orexin/Hypocretin receptor type 1 (Homo sapiens), O43613; AID 434989, 2010; 0.43% of 330,000 active; Fluo-8 calcium fluorescence; inhibition, % at 5 µM;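 active means inhibition above its plate's threshold, mean inhibition of all tested compounds on the plate plus 3 SD, cut at about 37% in these data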;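 further: 0% = orexin A challenge wells and 100% = SB-334867-A antagonist wells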
Target sequence (O43613 whole entry, looked up): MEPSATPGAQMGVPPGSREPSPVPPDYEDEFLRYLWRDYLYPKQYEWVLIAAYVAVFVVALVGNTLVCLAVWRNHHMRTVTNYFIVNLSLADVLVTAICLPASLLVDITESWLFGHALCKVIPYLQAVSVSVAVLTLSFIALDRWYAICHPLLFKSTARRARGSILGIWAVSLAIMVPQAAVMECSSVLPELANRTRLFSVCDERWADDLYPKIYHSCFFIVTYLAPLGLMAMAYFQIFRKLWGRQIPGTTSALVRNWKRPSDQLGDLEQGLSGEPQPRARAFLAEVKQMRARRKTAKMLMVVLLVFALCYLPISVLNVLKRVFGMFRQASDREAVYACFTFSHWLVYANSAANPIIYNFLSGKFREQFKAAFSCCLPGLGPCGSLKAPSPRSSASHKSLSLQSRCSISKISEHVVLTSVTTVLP
V1R ag counter: agonists of human V1a receptor, primary screen, counter-screen for OXTR agonist project, fluorescence, CHO-V1R cells | Vasopressin V1a receptor (Homo sapiens), P37288 | Fluo-8 calcium fluorescence, agonist mode; 0% DMSO, 100% 3 nM vasopressin | activation, % at 3 µM | 0.25% of 320,000 active | AID 2797, 2010;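 active means activation above the mean activation of all tested compounds plus 3 SD, per screening run, cut at about 20% in these data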;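 further: signal is peak over basal fluorescence ratio across a 100 second FLIPR read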
OXTR ag: human OXTR agonists, primary screen, fluorescence, CHO-OTR cells, Fluo-8 calcium; Oxytocin receptor (Homo sapiens), P30559; activation, % at 3 µM; Fluo-8 calcium fluorescence; normalized: DMSO 0%, oxytocin 100%; 0.32% of 320,000 active;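 active means activation above the mean of all tested compounds plus 3 SD, cutoff set per screening run, cut at about 20% in these data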;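 further: peak over basal fluorescence ratio from a 100 s FLIPR kinetic read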
CHO parental Ca: ATP-evoked calcium signal inhibitors, parental CHO, primary screen, counter-screen for OX1R antagonist project, cell-based, fluorescence, Fluo-8 calcium dye | parental CHO-K1, ATP-induced calcium, Fluo-8 fluorescence | inhibition, % at 5.6 µM | 0.63% of 330,000 active | AID 463079, 2010;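 active means inhibition above that plate's mean sample inhibition plus 3 SD, cut at about 26% in these data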;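 further: 0% = ATP-challenged DMSO wells and 100% = DMSO wells without ATP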
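Measured by: calcium-sensitive Fluo-8 fluorescence / Test system: CHO parental line / Controls: ATP-challenged DMSO wells low, unchallenged DMSO wells high / Measure: % inhibition / Compound: single nominal dose of 5.6 µM per compound / Replicates: single well per compound, no replicates / Reagent: ATP as calcium-mobilizing challenge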
OX1R antag-2: antagonists of human orexin 1 receptor (OX1R). Orexin/Hypocretin receptor type 1 (Homo sapiens), O43613. OX1R-expressing cells, FRET antagonist read-out. inhibition, % at 6.6 µM. 1.8% of 330,000 active. AID 485270, 2010; in the data active means inhibition mostly above about 38%, no sharp cut-off; inactive means mostly below about 40%;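 further: 0% = agonist challenge alone and 100% = reference antagonist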
OXTR potentiator: human OXTR potentiators, primary screen, fluorescence, CHO-OTR cells, Fluo-8 calcium | Oxytocin receptor (Homo sapiens), P30559 | Fluo-8 calcium fluorescence, potentiator mode; 0% = oxytocin EC15, 100% = EC100 | activation, % at 3 µM | 0.061% of 320,000 active | AID 2445, 2010;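 active means activation above that plate's cutoff, the mean activation of tested compounds plus 3 SD, cut at about 6.6% in these data, passing the limit was not always enough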;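 further: 100% uses oxytocin at 75 nM as the full agonist control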
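Assay system: CHO cell line stably expressing human OTR | Also added: Oxytocin at about EC15, sub-maximal agonist stimulus | Times: Compound 6 min at room temperature before oxytocin, 100 s read | Measured by: Fluo-8 intracellular calcium fluorescence, ex 470-495, em 515-575 nm | Controls: EC15 oxytocin alone as 0%, 75 nM oxytocin as 100%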
OX1R HTRF confirm: OX1R (HCRTR1) antagonists, confirmation, cell-based, HTRF; shares compounds with OX1R antag-2; OX1R-expressing cells, HTRF antagonist assay; inhibition, % at 6.6 µM; 49% of 1,800 active; AID 492964, 2010; in the data active means inhibition above about 55%;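 further: CHO cells expressing OX1R stimulated with orexin A at about EC80; 0% = agonist challenge alone and 100% = reference antagonist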
CHO-K1 HTRF: signal inhibition in parental CHO-K1 cells, counter-screen for OX1R antagonist project, cell-based, HTRF; shares compounds with OX1R antag-2; HTRF counterscreen; inhibition, % at 6.6 µM; 48% of 1,800 active; in the data active means inhibition above about 17%;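 further: 0% = agonist challenge with vehicle and 100% = vehicle alone without agonist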
* = called active by the depositor; · = no result shown. A selection: hits, their analogues and other compounds. The true share with any hit is near 2.7%.

SMILES	OX1R antag-1	V1R ag counter	OXTR ag	CHO parental Ca	OX1R antag-2	OXTR potentiator	OX1R HTRF confirm	CHO-K1 HTRF
CCO/C(C)=N/n1c2nc3ccccc3nc2c2c(=O)n(C3CCCC3)c(C)nc21	-34	0	-3	-11	100*	-7	20	36*
Cc1cccc(Cc2ncc(C(F)(F)F)cc2Cl)c1	-11	0	0	3	-10	-12	·	·
CCOC(=O)C1(CC)NC(c2cccc(F)c2)C2C(=O)N(CC)C(=O)C21 (stereo unspecified)	-6	0	0	-3	89*	-1	11	-2
COC(=O)c1sccc1NC(=O)c1ccc(OC)cc1	4	1	-2	-14	89*	-16	68*	5
COCCNC(=O)C(c1ccc(C)cc1)N(CCOC)C(=O)CCC(=O)Nc1ccccn1 (stereo unspecified)	-18	0	0	-8	13	0	·	·
COC(=O)c1ccccc1NC(=O)c1cc[n+](C)cc1	-5	0	0	1	83*	-10	33	49*
Fc1ccc(-c2csc3[n+]2CCS3)cc1	-24	0	0	-33	20	-11	·	·
Cc1cc2[nH]c(=O)c(=O)[nH]c2cc1S(=O)(=O)N1CCN(c2ccccc2)CC1	-5	0	1	-5	1	-14	·	·
Cc1ccc2nc3c(cc(C(=O)NCc4ccco4)c(=N)n3Cc3ccco3)c(=O)n2c1	-26	-1	-2	-11	71	-3	·	·
CC(=O)N1CCOc2ccc(S(=O)(=O)NCCc3cccc(C)c3)cc21	-19	8	6	-15	10	-5	·	·
Cc1ccc(CN=c2c([N+](=O)[O-])nn(-c3ccc(Cl)cc3)n2O)cc1	-4	-1	-3	-6	23	-11	·	·
CCCCNC(=O)CSc1nnc(-c2cccc(S(=O)(=O)N3CCOCC3)c2)o1	-10	1	0	4	2	-5	·	·
CSCCC(NC(=O)COc1ccccc1)C(=O)NCC1COc2ccccc2O1 (stereo unspecified)	-33	-1	0	-33	18	-8	·	·
CNc1nc(N2CCc3ccccc32)ncc1F	4	-1	-2	-11	89*	-1	83*	2
CCN(CC)S(=O)(=O)c1ccc(C(=O)O)cc1	7	1	0	-1	5	-2	·	·
O=C(CCc1ccccc1)NNC(=S)NC(=O)c1ccccc1	-2	1	3	-2	-3	-6	·	·
CC(C(=O)O)n1nc(-c2ccccc2)c2ccccc21 (stereo unspecified)	-22	1	0	-11	5	-11	·	·
CN(C1CCS(=O)(=O)C1)S(=O)(=O)c1cccc2nsnc12 (stereo unspecified)	-18	0	1	-12	90*	-6	49	41*
CC(=O)c1ccc(OCC(=O)Nc2c(C)nn(-c3ccccc3)c2C)cc1	-8	0	0	-8	91*	-1	27	7
NS(=O)(=O)c1ccc(CNC(=O)c2cc(-c3ccccn3)nc3ccc(Cl)cc23)cc1	4	0	-1	-8	84*	-11	59*	5
CSc1nnc2c(n1)OC(C)N(C(=O)c1ccccc1)c1ccccc1-2 (stereo unspecified)	-35	0	0	-22	35	-17	·	·
CCOc1ccccc1NS(=O)(=O)c1cccc2nsnc12	0	-1	-1	-8	10	4	·	·

Source: PubChem (The Scripps Research Institute Molecular Screening Center)
